Data set [1] deals with T1, Neuropeptide FF receptor 1 (Homo sapiens, UniProt Q9GZQ6). In words: Agonist activity at human NPFF1 receptor expressed in cells assessed as beta-galactosidase levels at […] after 5 days. Format: functional, cell-based.
Data set [2] addresses T2, Neuropeptide FF receptor 2 (Homo sapiens, UniProt Q9Y5X5). Nature of the data set: Agonist activity at human NPFF2 receptor expressed in cells assessed as beta-galactosidase levels at […] after 5 days. Format: functional, cell-based.
The target of data set [3] is T1, Neuropeptide FF receptor 1. In words: Agonist activity at human NPFF1 receptor expressed in cells assessed as beta-galactosidase levels after 5 days. The format is functional, cell-based. In outline:
(§1)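 Functional R-SAT assay at human NPFF1 and NPFF2 receptors in agonist mode. Dose-response curves were built from seven concentrations, each tested in triplicate. Values are mean ± SEM of at least three independent experiments.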

The target of data set [4] is T2, Neuropeptide FF receptor 2. In words: Agonist activity at human NPFF2 receptor expressed in cells assessed as beta-galactosidase levels after 5 days. Format: functional, cell-based. The gist of the method:
as §1

The target of data set [5] is T1, Neuropeptide FF receptor 1. In words: Agonist activity at human NPFF1 receptor expressed in HEK293T cells assessed as inhibition of PGE2-induced cAMP release. Also noted: Activity: scale not given: the % may be the effect or the level left. As to conditions: HEK-293T.
Data set [6] concerns Rattus norvegicus. In words: Antiallodynic activity in Sprague-Dawley rat Kim-Chung model of neuropathic pain assessed mechanical-stimuli induced paw withdrawal threshold at 30 mg/kg. The format is functional, organism-based. Also noted: dose 30 mg/kg. The gist of the method:
(§2)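 Rats underwent spinal nerve ligation (SNL), with sham-operated rats also used. Tactile allodynia was defined as a significant reduction in paw withdrawal threshold to mechanical stimuli.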

In data set [7] the test system is Rattus norvegicus. In words: Antiinflammatory activity in ip dosed Sprague-Dawley rat assessed as inhibition of carrageenan-induced thermal hypersensitivity by hotplate test. Format: functional, organism-based. The gist of the method: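 Acute inflammatory pain was produced in rats by carrageenan. Thermal hypersensitivity was measured by hot plate test on a metal plate held at 52 °C.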

Data set [8] concerns the target T2, Neuropeptide FF receptor 2. In words: Agonist activity at human NPFF2 receptor expressed in HEK293T cells assessed as inhibition of PGE2-induced cAMP release. As to conditions: HEK-293T.
For data set [9], the system named is Rattus norvegicus. Nature of the data set: Antiinflammatory activity in ip dosed Sprague-Dawley rat assessed as inhibition of carrageenan-induced paw edema. Format: functional, organism-based. On the technique in general: Carrageenan injected into the paw causes an acute inflammation.
Data set [10] relates to Rattus norvegicus. In words: Antiallodynic activity in Sprague-Dawley rat Kim-Chung model of neuropathic pain assessed mechanical-stimuli induced paw withdrawal threshold at 10 mg/kg. Format: functional, organism-based. Also noted: dose 10 mg/kg. In outline: as §2
The nature of data set [11]: Activity at alpha-adrenergic receptor.
In data set [12] the target is T1, Neuropeptide FF receptor 1. Nature of the data set: Antagonist activity at human NPFF1 receptor expressed in HEK293T cells assessed as inhibition of PGE2-induced cAMP release. Format: functional, cell-based. To be noted: HEK-293T.
For data set [13], the species on record is Rattus norvegicus. Nature of the data set: Antiallodynic activity in Sprague-Dawley rat Kim-Chung model of neuropathic pain assessed mechanical-stimuli induced paw withdrawal threshold. The format is functional, organism-based. In outline:
as §2

Data set [14] is described as follows: Oral bioavailability in Sprague-Dawley rat. Format: ADME, organism-based. As to conditions: in vivo.
Data set [15] is described as follows: Lipophilicity, log P of the compound. To be noted: octanol/water. Format: physicochemical.
The nature of data set [16]: Clearance in rat liver microsomes. The format is ADME, Microsome. In outline: (§3)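 Stability was measured in human and in rat liver microsomes. Clearance is reported in μL/(min·mg) and related to liver blood flow.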
In general terms: Liver microsomes are vesicles of endoplasmic reticulum, rich in cytochrome P450 enzymes.

A short description of data set [17]: Dissociation constant, pKa of the compound. The format is physicochemical.
Data set [18] is described as follows: Distribution coefficient, log D of the compound. The format is physicochemical. To be noted: octanol/water.
The nature of data set [19]: Half life in Sprague-Dawley rat. To be noted: in vivo. The format is ADME, organism-based.
Data set [20] in a line: Clearance in human liver microsomes. The format is ADME, Microsome. In outline: as §3
The species named for data set [21] is Rattus norvegicus. Nature of the data set: Antiallodynic activity in Sprague-Dawley rat Kim-Chung model of neuropathic pain assessed mechanical-stimuli induced paw withdrawal threshold in presence of […]-antagonist dansyl-PQR-amide. Format: functional, organism-based. The gist of the method: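 Rats with spinal nerve ligation, plus sham-operated rats. Tactile allodynia was scored as a significant reduction in paw withdrawal threshold. The selective NPFF1 antagonist dansylPQRamide was given at 30 mg/kg ip alongside the test agonist, with systemic dosing.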

The term EC50 denotes the concentration that produces a half-maximal response. By bioavailability is commonly meant dose-corrected exposure relative to a reference, in per cent. Usually logP stands for the decadic logarithm of the partition coefficient of the neutral form, usually between octanol and water. One may read the microsomal CLint as the rate of metabolic loss divided by the concentration. The pKa is the pH at which an ionisable group is half protonated. One may read the logD as the decadic logarithm of the distribution of all forms, ionised or not, between an organic phase and buffer at a given pH. A word on the half-life: it is the time needed for the level to fall by half in the phase considered.

The source made the active and inactive calls.

T2 sequence (Q9Y5X5 whole entry): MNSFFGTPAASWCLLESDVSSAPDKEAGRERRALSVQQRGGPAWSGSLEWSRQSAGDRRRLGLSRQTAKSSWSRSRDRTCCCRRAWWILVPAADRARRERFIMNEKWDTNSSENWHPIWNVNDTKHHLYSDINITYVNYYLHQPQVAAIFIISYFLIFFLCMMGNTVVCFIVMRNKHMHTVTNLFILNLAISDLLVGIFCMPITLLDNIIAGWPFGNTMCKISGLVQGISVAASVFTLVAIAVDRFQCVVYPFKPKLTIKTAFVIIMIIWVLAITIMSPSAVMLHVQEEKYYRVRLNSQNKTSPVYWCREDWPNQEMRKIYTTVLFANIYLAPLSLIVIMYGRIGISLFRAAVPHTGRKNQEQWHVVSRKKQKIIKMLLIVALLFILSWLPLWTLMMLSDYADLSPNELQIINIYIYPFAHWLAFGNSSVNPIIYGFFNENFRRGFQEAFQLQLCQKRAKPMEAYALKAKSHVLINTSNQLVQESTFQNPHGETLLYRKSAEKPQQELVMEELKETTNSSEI
T1 sequence (Q9GZQ6 whole entry): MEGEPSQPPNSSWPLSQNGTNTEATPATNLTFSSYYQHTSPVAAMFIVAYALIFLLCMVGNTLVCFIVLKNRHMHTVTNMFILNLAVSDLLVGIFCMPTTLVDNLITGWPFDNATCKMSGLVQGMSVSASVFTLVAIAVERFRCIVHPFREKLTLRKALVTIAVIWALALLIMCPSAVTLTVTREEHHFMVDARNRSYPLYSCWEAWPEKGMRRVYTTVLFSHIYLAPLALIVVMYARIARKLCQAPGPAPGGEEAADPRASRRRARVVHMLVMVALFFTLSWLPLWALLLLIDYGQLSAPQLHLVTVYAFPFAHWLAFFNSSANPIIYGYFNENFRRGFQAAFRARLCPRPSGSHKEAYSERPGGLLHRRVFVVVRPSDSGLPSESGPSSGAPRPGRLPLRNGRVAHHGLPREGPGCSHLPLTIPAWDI

Take `N=C(N)N/N=C(\c1ccccc1)c1ccc(Cl)c(Cl)c1`: the values for the Efficacy in [1] and in data set [2] were 46% and 63%, respectively. Further, the EC50 in data set [3] and in [4] was 794 nM each time.
Consider `N=C(N)N/N=C/c1ccc(-c2ccccc2C(F)(F)F)s1`, for which the Efficacy was 44% in data set [1] and 55% in data set [2]. In addition, the results for the 50% effective concentration (EC50) in data set [3] and in data set [4] were 126 nM and 158 nM, respectively.
As to `C/C(=N\N=C(N)N)c1ccc(Cl)c(Cl)c1`, the Efficacy result in data set [1] was “inactive”. Besides, the Efficacy in data set [2] is 64%. Moreover, the EC50 in data set [4] is 501 nM.
Turning to `N=C(N)N/N=C/c1ccc(Br)c(Br)c1`, the Efficacy entry in data set [1] is “inactive”. In addition, the Efficacy in data set [2] is 90%.
For the molecule `Cc1ccccc1-c1ccc(/C=N/NC(=N)N)o1`, the Efficacy in data set [1] was determined as 55%; in data set [2], 90%. The half-maximal effective concentration (EC50) in data set [3] is 79.4 nM; in [4], 100 nM.
Turning to `CCCCCNC(=N)N/N=C/c1c[nH]c2ccc(OC)cc12`, the result in [1] and in data set [2] was inactive.
`C/C(=N\NC(=N)N)c1ccc(Cl)c(C(F)(F)F)c1`: the Efficacy entry in data set [1] is “inactive”. For the same molecule, the Efficacy in data set [2] is 66%. Besides, the EC50 in data set [4] is 398 nM.
In the case of `N=C(N)N/N=C/c1ccc(Cl)c(C(F)(F)F)c1`, the Activity in data set [5] is 42%; in the data set on Rattus norvegicus [7], “Dose-dependent effect”. Further, the outcome with Rattus norvegicus [6] was Active. Moreover, the Efficacy is 89% in data set [8], 46% in data set [1] and 114% in data set [2]. The half-maximal effective concentration (EC50) in [3] was over 3160 nM. Also, in the data set with Rattus norvegicus [9], the result was inactive.
`N=C(N)N/N=C/c1ccc(Cl)c(Cl)c1`: the outcome with Rattus norvegicus [10] was Active. The Activity result in the data set with Rattus norvegicus [7] was “Dose-dependent effect”. In addition, the results for the Efficacy in data set [1] and in data set [2] were 18% and 68%, respectively. Also, the result (in [11]; in data set [12]; in the data set on Rattus norvegicus [9]) was inactive.
For the molecule `N=C(N)N/N=C/c1ccc(-c2ccccc2C(F)(F)F)o1`, the Efficacy in [5] was found to be 93%; in data set [8] it was 114%; in data set [1] it was 55%; in data set [2], 73%. Further, the outcome in the data set filed under Rattus norvegicus [13] was inactive. For the same molecule, the 50% effective concentration (EC50) was 39.8 nM in [3] and 100 nM in data set [4].
Turning to `CC(C)c1ccccc1-c1ccc(/C=N/NC(=N)N)o1`, the Efficacy was 62% in data set [1] and 70% in data set [2]. Further, the results for the half-maximal effective concentration (EC50) in data set [3] and in data set [4] were 158 nM and 200 nM, respectively.
For `N=C(N)N/N=C/c1c(Cl)cccc1Cl`, the result in data set [1] and in [2] was inactive.
As for `Cn1c(/C=N/NC(=N)N)ccc1-c1ccccc1C(F)(F)F`, the Efficacy was determined as 36% in data set [1] and 72% in [2]. Further, the figures for the EC50 in data set [3] and in [4] were 316 nM and 126 nM, respectively.
With `NC(N)=N/N=C/c1ccc(Cl)c(Cl)c1`, in [14], the bioavailability was 43%. The logP in [15] turned out to be 2.8. Also, the microsomal CLint is 18 µL/min/mg in [16] and 26 µL/min/mg in data set [20]. The molecule further registered a pKa in data set [17] of 8.4. For the same molecule, the logD in [18] turned out to be 1.8. Also, the half-life in data set [19] is 2.5 h. Also, the EC50 in [4] is 1000 nM.
On to `CN(C)c1cccc2c(S(=O)(=O)N3CCC[C@H]3C(=O)N[C@@H](CCC(N)=O)C(=O)N[C@@H](CCCNC(=N)N)C(N)=O)cccc12`, for which, in the data set filed under Rattus norvegicus [21], the result was Active.
